ChEMBL document CHEMBL1132274, “2,7-Disubstituted amidofluorenone derivatives as inhibitors of human telomerase” (J Med Chem, 1999)
Active and inactive are the calls of the source. No cut-off for these calls is given here.

How the values were obtained:
[1] = target: DNA polymerase I, thermostable (Thermus aquaticus) (UniProt P19821); test: Inhibitory activity against taq polymerase at 10 uM; No inhibition
[2] = target: Telomerase reverse transcriptase (Homo sapiens, UniProt O14746); test: Inhibitory activity against telomerase
Chain of Telomerase reverse transcriptase (O14746 whole entry): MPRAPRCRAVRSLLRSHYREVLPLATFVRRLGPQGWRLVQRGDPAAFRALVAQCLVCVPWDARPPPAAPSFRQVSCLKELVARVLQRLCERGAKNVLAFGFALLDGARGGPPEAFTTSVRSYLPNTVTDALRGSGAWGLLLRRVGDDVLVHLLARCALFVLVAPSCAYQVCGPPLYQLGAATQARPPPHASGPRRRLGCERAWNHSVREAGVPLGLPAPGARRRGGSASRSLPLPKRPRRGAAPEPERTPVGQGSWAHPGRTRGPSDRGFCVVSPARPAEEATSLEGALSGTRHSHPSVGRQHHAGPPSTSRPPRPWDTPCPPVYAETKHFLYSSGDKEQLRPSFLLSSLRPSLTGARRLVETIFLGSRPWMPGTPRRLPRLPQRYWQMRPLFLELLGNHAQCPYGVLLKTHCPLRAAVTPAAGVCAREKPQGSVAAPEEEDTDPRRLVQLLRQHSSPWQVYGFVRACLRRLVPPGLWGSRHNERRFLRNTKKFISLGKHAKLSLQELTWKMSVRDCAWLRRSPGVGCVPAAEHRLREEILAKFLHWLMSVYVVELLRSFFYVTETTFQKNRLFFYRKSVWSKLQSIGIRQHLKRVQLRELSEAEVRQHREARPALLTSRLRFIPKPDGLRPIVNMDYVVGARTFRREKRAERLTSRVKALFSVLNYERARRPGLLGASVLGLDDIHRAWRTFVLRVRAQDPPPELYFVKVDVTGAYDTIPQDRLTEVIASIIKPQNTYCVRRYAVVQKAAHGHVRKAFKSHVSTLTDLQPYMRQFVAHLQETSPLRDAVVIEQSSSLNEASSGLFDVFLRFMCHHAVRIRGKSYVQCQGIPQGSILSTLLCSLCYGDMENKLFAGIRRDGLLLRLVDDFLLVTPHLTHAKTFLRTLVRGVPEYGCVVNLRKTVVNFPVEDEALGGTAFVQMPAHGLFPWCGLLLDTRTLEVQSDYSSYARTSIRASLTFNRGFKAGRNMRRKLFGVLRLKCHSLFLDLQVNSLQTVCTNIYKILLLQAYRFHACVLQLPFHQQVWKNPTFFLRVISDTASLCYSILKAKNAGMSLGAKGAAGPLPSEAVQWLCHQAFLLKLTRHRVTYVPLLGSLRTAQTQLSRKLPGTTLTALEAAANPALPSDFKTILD
Procedure, shortened: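 Modified TRAP with extract from exponentially growing A2780 ovarian carcinoma cells. Telomerase then inactivated at 80 °C for 5 min, CX primer and Taq added, 31 PCR cycles. Products analysed by denaturing PAGE with phosphorimaging/autoradiography, or by filter scintillation counting.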

[3] = target: DNA polymerase I, thermostable (Thermus aquaticus) (UniProt P19821); test: Inhibitory activity against taq polymerase at 20 uM; No inhibition
[4] = tested on: A2780; test: Cytotoxicity measured in human ovarian cell line A2780 using sulforhodamine B (SRB) assay; assay type: functional, cell-based
Procedure, shortened: (§1)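 SRB growth-inhibition assay in human ovarian carcinoma cells: 3000–6000 cells/well attached overnight, then salts (dissolved at 500 μM in water) added in quadruplicate at final 0.05, 0.25, 1, 5 and 25 μM. After 96 h, cells fixed with ice-cold 10% TCA and stained with 0.4% SRB. Mean A540 expressed as % of untreated control; IC50 = concentration giving 50% growth inhibition.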

[5] = target: DNA polymerase I, thermostable (Thermus aquaticus) (UniProt P19821); test: Inhibitory activity against taq polymerase at 50 uM; Slight
[6] = tested on: SK-OV-3; test: Cytotoxicity measured in human ovarian cell line SKOV-3 using sulforhodamine B (SRB) assay.; assay type: functional, cell-based; procedure, shortened: as §1
[7] = tested on: CH1; test: Cytotoxicity measured in human ovarian cell line CH1 using sulforhodamine B (SRB) assay.; assay type: functional, cell-based; procedure, shortened: as §1
[8] = target: DNA polymerase I, thermostable (Thermus aquaticus) (UniProt P19821); test: Inhibitory activity against taq polymerase at 50 uM; Significant
[9] = target: DNA polymerase I, thermostable (Thermus aquaticus) (UniProt P19821); test: Inhibitory activity against taq polymerase at 50 uM; No inhibition
[10] = tested on: SK-OV-3; test: Cytotoxicity activity was measured in human ovarian cell line SKOV-3 using sulforhodamine B (SRB) assay; assay type: functional, cell-based; procedure, shortened: as §1
[11] = tested on: CH1; test: Cytotoxicity activity was measured in human ovarian cell line CH1 using sulforhodamine B (SRB) assay; assay type: functional, cell-based; procedure, shortened: as §1
[12] = tested on: A2780; test: Cytotoxicity activity of the compound was measured in human ovarian cell line A2780 using sulforhodamine B (SRB) assay; assay type: functional, cell-based; procedure, shortened: as §1

Chain of DNA polymerase I, thermostable (Thermus aquaticus) (P19821 whole entry): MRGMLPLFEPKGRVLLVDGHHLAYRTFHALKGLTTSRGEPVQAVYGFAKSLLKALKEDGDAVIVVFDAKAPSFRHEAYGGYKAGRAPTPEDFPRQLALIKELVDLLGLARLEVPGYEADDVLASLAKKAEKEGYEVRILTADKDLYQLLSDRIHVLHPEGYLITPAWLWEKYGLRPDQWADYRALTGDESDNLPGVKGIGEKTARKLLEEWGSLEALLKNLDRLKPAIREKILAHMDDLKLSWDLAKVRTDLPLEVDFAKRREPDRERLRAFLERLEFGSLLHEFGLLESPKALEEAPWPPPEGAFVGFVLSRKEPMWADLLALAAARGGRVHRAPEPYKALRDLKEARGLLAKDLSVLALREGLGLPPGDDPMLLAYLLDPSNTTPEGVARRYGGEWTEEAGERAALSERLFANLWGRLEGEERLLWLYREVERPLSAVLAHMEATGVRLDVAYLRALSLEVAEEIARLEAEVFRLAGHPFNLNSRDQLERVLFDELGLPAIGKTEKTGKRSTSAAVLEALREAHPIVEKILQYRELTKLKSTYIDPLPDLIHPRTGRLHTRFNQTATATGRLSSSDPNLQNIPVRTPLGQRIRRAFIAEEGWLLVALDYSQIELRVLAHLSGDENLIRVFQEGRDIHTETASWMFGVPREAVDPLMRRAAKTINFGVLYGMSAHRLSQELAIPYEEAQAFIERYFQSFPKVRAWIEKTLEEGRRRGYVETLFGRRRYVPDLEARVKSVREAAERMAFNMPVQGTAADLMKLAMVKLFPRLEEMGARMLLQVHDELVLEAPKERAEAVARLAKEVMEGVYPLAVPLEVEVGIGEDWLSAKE

Row | SMILES | inhibition [1] | IC50 [2] | inhibition [3] | IC50 [4] | inhibition [5] | IC50 [6] | IC50 [7] | inhibition [8] | inhibition [9] | IC50 [10] | IC50 [11] | IC50 [12]
1 | CC1CC[N+](C)(CCC(=O)Nc2ccc3c(c2)C(=O)c2cc(NC(=O)CC[N+]4(C)CCC(C)CC4)ccc2-3)CC1 (stereo not drawn) | inactive | > 20 µM | inactive | 2.5 µM | Weak inhibition | 3.75 µM | > 25 µM |  |  |  |  | 
2 | C[N+]1(CCC(=O)Nc2ccc3c(c2)C(=O)c2cc(NC(=O)CC[N+]4(C)CCCCC4CCO)ccc2-3)CCCCC1CCO (stereo not drawn) | inactive | > 20 µM | inactive | 5.2 µM |  | 5.2 µM | 3.15 µM | Significant |  |  |  | 
3 | O=C(CCN1CCN(c2ncccn2)CC1)Nc1ccc2c(c1)C(=O)c1cc(NC(=O)CCN3CCN(c4ncccn4)CC3)ccc1-2 | inactive | > 50 µM | inactive | > 25 µM |  | > 25 µM | > 25 µM |  | inactive |  |  | 
4 | CC1CCCC[N+]1(C)CCC(=O)Nc1ccc2c(c1)C(=O)c1cc(NC(=O)CC[N+]3(C)CCCCC3C)ccc1-2 (stereo not drawn) | inactive | > 20 µM | inactive | 4.85 µM | Weak inhibition | 3.95 µM | 2.6 µM |  |  |  |  | 
5 | O=C(CCN1CCN(Cc2ccccc2)CC1)Nc1ccc2c(c1)C(=O)c1cc(NC(=O)CCN3CCN(Cc4ccccc4)CC3)ccc1-2 | inactive | > 50 µM | inactive | > 25 µM |  | > 25 µM | > 25 µM |  | inactive |  |  | 
6 | O=C(CCN1CCN(c2ccccc2)CC1)Nc1ccc2c(c1)C(=O)c1cc(NC(=O)CCN3CCN(c4ccccc4)CC3)ccc1-2 | inactive | > 50 µM | inactive | > 25 µM |  | > 25 µM | > 25 µM |  | inactive |  |  | 
7 | CC1CCCCN1CCC(=O)Nc1ccc2c(c1)C(=O)c1cc(NC(=O)CCN3CCCCC3C)ccc1-2 (stereo not drawn) | inactive | 12 µM | inactive | 10.5 µM |  | 12 µM | 1.8 µM |  | inactive |  |  | 
8 | O=C(CCN1CCCCC1)Nc1ccc2c(c1)C(=O)c1cc(NC(=O)CCN3CCCCC3)ccc1-2 | inactive | 9 µM | inactive | 11 µM |  | 11 µM | 7.6 µM |  | inactive |  |  | 
9 | CN(C)CCC(=O)Nc1ccc2c(c1)C(=O)c1cc(NC(=O)CCN(C)C)ccc1-2 | inactive | 16.2 µM | inactive | 12 µM |  | 8.2 µM | 8.5 µM |  | inactive |  |  | 
10 | CCC1CCCCN1CCC(=O)Nc1ccc2c(c1)C(=O)c1cc(NC(=O)CCN3CCCCC3CC)ccc1-2 (stereo not drawn) | inactive | 14 µM | inactive | 2.2 µM |  | 3.15 µM | 2.15 µM |  | inactive |  |  | 
11 | CCC1CCCC[N+]1(C)CCC(=O)Nc1ccc2c(c1)C(=O)c1cc(NC(=O)CC[N+]3(C)CCCCC3CC)ccc1-2 (stereo not drawn) | inactive | > 20 µM | inactive | 2.9 µM | Weak inhibition | 2.6 µM | 2.35 µM |  |  |  |  | 
12 | CC1CCN(CCC(=O)Nc2ccc3c(c2)C(=O)c2cc(NC(=O)CCN4CCC(C)CC4)ccc2-3)CC1 | inactive | > 20 µM | inactive | 2.2 µM |  | 7.6 µM | > 25 µM |  | inactive |  |  | 
13 | O=C(CCN1CCOCC1)Nc1ccc2c(c1)C(=O)c1cc(NC(=O)CCN3CCOCC3)ccc1-2 | inactive | > 50 µM | inactive | > 25 µM |  | > 25 µM | > 25 µM |  | inactive |  |  | 
14 | C[N+]1(CCC(=O)Nc2ccc3c(c2)C(=O)c2cc(NC(=O)CC[N+]4(C)CCCCC4)ccc2-3)CCCCC1 | inactive | 21 µM | inactive | 4.3 µM |  | 3.9 µM | 5.2 µM |  | inactive |  |  | 
15 | C[N+]1(CCC(=O)Nc2ccc3c(c2)C(=O)c2cc(NC(=O)CC[N+]4(C)CCCCC4CO)ccc2-3)CCCCC1CO (stereo not drawn) | inactive | 33 µM | inactive | 3.75 µM |  | 4.3 µM | 4.2 µM |  | inactive |  |  | 
16 | O=C(CCN1CCCCC1CCO)Nc1ccc2c(c1)C(=O)c1cc(NC(=O)CCN3CCCCC3CCO)ccc1-2 (stereo not drawn) | inactive | 16.5 µM | inactive | > 25 µM |  | 20 µM | 14.5 µM |  | inactive |  |  | 
17 | O=C(CCN1CCCCC1CO)Nc1ccc2c(c1)C(=O)c1cc(NC(=O)CCN3CCCCC3CO)ccc1-2 (stereo not drawn) | inactive | 8 µM | inactive | 13 µM |  | 15 µM | 14 µM |  | inactive |  |  | 
18 | CCN(CC)CCC(=O)Nc1ccc2c(c1)C(=O)c1cc(NC(=O)CCN(CC)CC)ccc1C2=O |  |  |  | 2.15 µM |  |  |  |  |  |  |  | 
19 | CC[N+](C)(CC)CCC(=O)Nc1ccc2c(c1)C(=O)c1cc(NC(=O)CC[N+](C)(CC)CC)ccc1-2 | inactive | 25.4 µM | inactive | 3.7 µM |  | 2.4 µM | 2.45 µM |  | inactive |  |  | 
20 | C[N+]1(CCC(=O)Nc2ccc3c(c2)C(=O)c2cc(NC(=O)CC[N+]4(C)CCOCC4)ccc2-3)CCOCC1 | inactive | 27.3 µM | inactive | 2.55 µM |  | 2.45 µM | 2.15 µM |  | inactive |  |  | 
21 | C[N+]1(CCC(=O)Nc2ccc3c(c2)C(=O)c2cc(NC(=O)CC[N+]4(C)CCC(O)CC4)ccc2-3)CCC(O)CC1 (stereo not drawn) | inactive | > 20 µM | inactive | 2.4 µM | Weak inhibition |  |  |  |  | 4.7 µM | 1950 nM | 
22 | CN1CCN(CCC(=O)Nc2ccc3c(c2)C(=O)c2cc(NC(=O)CCN4CCN(C)CC4)ccc2-3)CC1 | inactive | 44 µM | inactive |  |  | > 25 µM | > 25 µM |  | inactive |  |  | > 25 µM
23 | C[N+](C)(C)CCC(=O)Nc1ccc2c(c1)C(=O)c1cc(NC(=O)CC[N+](C)(C)C)ccc1-2 | inactive | 18.5 µM | inactive | 2.25 µM |  | 1.95 µM | 1.95 µM |  | inactive |  |  | 
24 | CCN1CCN(CCC(=O)Nc2ccc3c(c2)C(=O)c2cc(NC(=O)CCN4CCN(CC)CC4)ccc2-3)CC1 | inactive | 17 µM | inactive | > 25 µM |  | > 25 µM | > 25 µM |  | inactive |  |  | 
25 | CCN(CC)CCC(=O)Nc1ccc2c(c1)C(=O)c1cc(NC(=O)CCN(CC)CC)ccc1-2 | inactive | 15.5 µM | inactive | 14 µM |  | 9.65 µM | 8 µM |  | inactive |  |  | 
26 | O=C(CCN1CCN(c2ccccn2)CC1)Nc1ccc2c(c1)C(=O)c1cc(NC(=O)CCN3CCN(c4ccccn4)CC3)ccc1-2 | inactive | > 50 µM | inactive | > 25 µM |  | > 25 µM | > 25 µM |  | inactive |  |  | 
27 | O=C(CCN1CCC(O)CC1)Nc1ccc2c(c1)C(=O)c1cc(NC(=O)CCN3CCC(O)CC3)ccc1-2 | inactive | 18.5 µM | inactive | > 25 µM |  | > 25 µM | > 25 µM |  | inactive |  |  | 
